Results reported in ChEMBL document CHEMBL3352420, “Discovery of 2-pyridylureas as glucokinase activators” (J Med Chem, 2014).
≈ marks a conversion by molar mass, not a printed value.

Tests used:
[1] = target: T1, Hexokinase-4 (Homo sapiens, UniProt P35557); assay: Activation of purified human glucokinase isoform 3 (13 to 466 aa) using 5 mM glucose by spectrophotometry in presence of NAD+ and glucose 6-phosphate dehydrogenase in presence of 4% HSA; details: read-out: EC50
T1 sequence (P35557 whole entry): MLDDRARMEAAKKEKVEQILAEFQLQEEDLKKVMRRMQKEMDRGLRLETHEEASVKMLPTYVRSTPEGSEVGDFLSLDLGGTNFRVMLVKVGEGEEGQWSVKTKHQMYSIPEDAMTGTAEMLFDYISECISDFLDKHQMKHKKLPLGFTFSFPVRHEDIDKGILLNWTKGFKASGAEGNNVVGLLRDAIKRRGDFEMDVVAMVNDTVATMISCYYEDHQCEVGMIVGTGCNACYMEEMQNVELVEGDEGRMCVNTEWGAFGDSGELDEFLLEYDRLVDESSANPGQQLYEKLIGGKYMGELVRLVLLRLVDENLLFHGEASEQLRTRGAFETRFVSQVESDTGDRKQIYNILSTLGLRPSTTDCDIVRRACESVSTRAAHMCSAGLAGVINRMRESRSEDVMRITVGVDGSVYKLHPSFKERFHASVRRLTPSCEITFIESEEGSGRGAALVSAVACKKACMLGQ

[2] = target: T1, Hexokinase-4; assay: Activation of purified human glucokinase isoform 3 (13 to 466 aa) using 5 mM glucose by spectrophotometry in presence of NAD+ and glucose 6-phosphate dehydrogenase
[3] = Extraction ratio in human liver microsomes at 1 uM up to 20 mins by LC-MS/MS analysis; format: ADME; details: read-out: ERH
[4] = Extraction ratio in mouse liver microsomes at 1 uM up to 20 mins by LC-MS/MS analysis; format: ADME; details: read-out: ERH
[5] = tested on: Mus musculus; assay: Antidiabetic activity in C57BL/6 mouse assessed as reduction in glucose AUC level at 3 mg/kg, po by oral glucose tolerance test relative to control; format: functional; set-up: scale not given: the % may be the effect or the level left
Summary of the method: (§1)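 Dose–response oral glucose tolerance test in C57BL/6 mice at 3, 10 and 30 mg/kg po. Glucose AUC reduction is reported with p < 0.05 significance. Glucose min is the lowest glucose at the 2 h time point for any animal, n = 8.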

[6] = Oral bioavailability in fed CD-1 mouse at 10 mg/kg as single dose; format: ADME, organism-based; details: in vivo
Summary of the method: (§2)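 Male CD-1 mice, fed, given a single 10 mg/kg oral dose as a suspension in aqueous 1% CMC/0.05% Tween 80 (w/v). Parameters are calculated from arithmetic mean plasma concentrations, n = 3 per time point.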

[7] = Plasma concentration in C57BL/6 mouse at 10 mg/kg, po measured at 2.5 hrs; format: ADME, organism-based; set-up: dose 10 mg/kg, route oral
Summary of the method: (§3)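 C57BL/6 mice in the OGTT study, dosed orally at 3, 10 or 30 mg/kg. Plasma concentrations are means at 2.5 h postdose, n = 8 per dose group.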

[8] = tested on: Mus musculus; assay: Antidiabetic activity in ob/ob mouse assessed as reduction in glucose excursion at 30 mg/kg, po bid for 14 days by oral glucose tolerance test; format: functional; set-up: scale not given: the % may be the effect or the level left
Summary of the method: (§4)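 ob/ob mice dosed orally b.i.d. at 3, 30 and 100 mg/kg for 14 days. On day 14 an OGTT is run, with fasting blood glucose read at −0.5 h and glucose excursion as AUC reduction. Significance is taken at p < 0.05.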

[9] = AUC (infinity) in fed CD-1 mouse at 10 mg/kg, po as single dose; format: ADME, organism-based; set-up: time infinity, dose 10 mg/kg, route oral; details: plasma; summary of the method: as §2
[10] = Half life in fed CD-1 mouse at 1 mg/kg, iv as single dose; format: ADME, organism-based; set-up: dose 1 mg/kg, route intravenous; details: in vivo
Summary of the method: (§5)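 Male CD-1 mice, fed, given a single 1 mg/kg iv dose as a solution in 40% PEG400/20% EtOH/40% saline (v/v). Parameters are calculated from arithmetic mean plasma concentrations, n = 3 per time point.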

[11] = Clearance in fed CD-1 mouse at 1 mg/kg, iv as single dose; format: ADME, organism-based; set-up: dose 1 mg/kg, route intravenous; details: in vivo; summary of the method: as §5
[12] = AUClast in fed CD-1 mouse at 10 mg/kg, po as single dose; format: ADME, organism-based; set-up: time 0 - last, dose 10 mg/kg, route oral; details: plasma; summary of the method: as §2
[13] = tested on: Mus musculus; assay: Antidiabetic activity in ob/ob mouse assessed as reduction in glucose excursion at 3 mg/kg, po bid for 14 days by oral glucose tolerance test; format: functional; set-up: scale not given: the % may be the effect or the level left; summary of the method: as §4
[14] = Solubility of the compound at pH 6.5; format: physicochemical; details: buffer
[15] = Plasma protein binding in human; format: ADME, cell-free; details: read-out: PPB (converted)
[16] = Solubility of the compound at pH 7.4; format: physicochemical; details: buffer
[17] = tested on: Mus musculus; assay: Antidiabetic activity in C57BL/6 mouse assessed as minimum glucose level at 30 mg/kg, po measured at 2 hrs by oral glucose tolerance test relative to control; format: functional; summary of the method: as §1
[18] = Volume of distribution at steady state in fed CD-1 mouse at 1 mg/kg, iv as single dose; format: ADME, organism-based; set-up: dose 1 mg/kg, route intravenous; details: in vivo, read-out: Vdss; summary of the method: as §5
[19] = Fraction unbound in human plasma; format: ADME, cell-free
[20] = Plasma concentration in C57BL/6 mouse at 30 mg/kg, po measured at 2.5 hrs; format: ADME, organism-based; set-up: dose 30 mg/kg, route oral; summary of the method: as §3
[21] = Cmax in fed CD-1 mouse at 10 mg/kg, po as single dose; format: ADME, organism-based; set-up: dose 10 mg/kg, route oral; details: in vivo; summary of the method: as §2
[22] = Tmax in fed CD-1 mouse at 10 mg/kg, po as single dose; format: ADME, organism-based; set-up: dose 10 mg/kg, route oral; details: in vivo; summary of the method: as §2
[23] = Permeability across pig LLC-PK cells; format: ADME, cell-based, Sus scrofa
[24] = Plasma protein binding in mouse; format: ADME; details: read-out: PPB (converted)
[25] = AUC (infinity) in fed CD-1 mouse at 1 mg/kg, iv as single dose; format: ADME, organism-based; set-up: time infinity, dose 1 mg/kg, route intravenous; details: plasma; summary of the method: as §5
[26] = Solubility of the compound at pH 1.2; format: physicochemical; details: buffer
[27] = tested on: Mus musculus; assay: Antidiabetic activity in ob/ob mouse assessed as reduction in fasting blood glucose at 3 mg/kg, po bid for 14 days by oral glucose tolerance test (reference value: 187.9 mg/dL); format: functional; details: dose 100 mg/kg, in the assay text read “at 100 mg/kg” for “at 3 mg/kg”; summary of the method: as §4
[28] = tested on: Mus musculus; assay: Antidiabetic activity in ob/ob mouse assessed as reduction in glucose excursion at 100 mg/kg, po bid for 14 days by oral glucose tolerance test; format: functional; set-up: scale not given: the % may be the effect or the level left; summary of the method: as §4
[29] = Extraction ratio in fed CD-1 mouse at 1 mg/kg, iv as single dose; format: ADME, organism-based; set-up: dose 1 mg/kg, route intravenous; details: in vivo, read-out: ERH
Summary of the method: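 Male CD-1 mice, fed, given a single 1 mg/kg iv dose in 40% PEG400/20% EtOH/40% saline (v/v). Extraction ratio is calculated from clearance using a mouse hepatic blood flow of 90 mL min−1 kg−1. Plasma concentrations are arithmetic means, n = 3 per time point.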

[30] = Plasma concentration in C57BL/6 mouse at 3 mg/kg, po measured at 2.5 hrs; format: ADME, organism-based; set-up: dose 3 mg/kg, route oral; summary of the method: as §3
[31] = tested on: Mus musculus; assay: Antidiabetic activity in C57BL/6 mouse assessed as reduction in glucose AUC level at 10 mg/kg, po by oral glucose tolerance test relative to control; format: functional; set-up: scale not given: the % may be the effect or the level left; summary of the method: as §1
[32] = AUClast in fed CD-1 mouse at 1 mg/kg, iv as single dose; format: ADME, organism-based; set-up: time 0 - last, dose 1 mg/kg, route intravenous; details: plasma; summary of the method: as §5
[33] = tested on: Mus musculus; assay: Antidiabetic activity in C57BL/6 mouse assessed as reduction in glucose AUC level at 30 mg/kg, po by oral glucose tolerance test relative to control; format: functional; set-up: scale not given: the % may be the effect or the level left; summary of the method: as §1

CCc1ncccc1Oc1cc(Sc2ccccn2)cnc1NC(=O)NCc1ccc(O)cc1
EC50 [1]: 1530 nM | EC50 [2]: 172 nM

CNC(=O)Nc1ncc(Sc2ccccn2)cc1Oc1cccnc1C
hepatic extraction ratio at 20 min, 1 µM [3]: 0.37 | EC50 [1]: 1850 nM | hepatic extraction ratio at 20 min, 1 µM [4]: 0.68 | EC50 [2]: 262 nM

CCn1nccc1Oc1cc(Sc2ccccn2)cnc1NC(=O)NC
hepatic extraction ratio at 20 min, 1 µM [3]: 0.45 | EC50 [1]: 472 nM | hepatic extraction ratio at 20 min, 1 µM [4]: 0.83 | EC50 [2]: 319 nM

CNC(=O)Nc1ncc(Sc2ccccn2)cc1Oc1c(C)n[nH]c1C
EC50 [1]: 345 nM | EC50 [2]: 2240 nM

CNC(=O)Nc1ncc(SCc2ccccn2)cc1Oc1cccnc1C
EC50 [1]: 9300 nM | EC50 [2]: 3090 nM

CNC(=O)Nc1ncc(SCc2ccccc2)cc1Oc1cccnc1C
hepatic extraction ratio at 20 min, 1 µM [3]: 0.93 | EC50 [1]: 1170 nM | hepatic extraction ratio at 20 min, 1 µM [4]: 0.93 | EC50 [2]: 172 nM

CNC(=O)Nc1ncc(SCCCO)cc1Oc1cccnc1C
hepatic extraction ratio at 20 min, 1 µM [3]: 0.15 | EC50 [1]: 714 nM | hepatic extraction ratio at 20 min, 1 µM [4]: 0.19 | EC50 [2]: 550 nM

CNC(=O)Nc1ncc(SCCCOC)cc1Oc1cccnc1C
Activity [5]: 8% | bioavailability [6]: 67.8% | concentration at 2.5 h [7]: 178 ng/mL | Activity [8]: 33.3% | AUC(0-inf) [9]: 5240 ng·h/mL | half-life [10]: 2.67 h | hepatic extraction ratio at 20 min, 1 µM [3]: 0.32 | clearance [11]: 21.5 mL/min/kg | AUC(0-t) [12]: 5030 ng·h/mL | Activity [13]: 18.4% | EC50 [1]: 311 nM | hepatic extraction ratio at 20 min, 1 µM [4]: 0.34 | solubility [14]: 45 µg/mL (≈ 124 µM) | fraction unbound [15]: 0.38 | solubility [16]: 282 µg/mL (≈ 778 µM) | Activity [17]: 73 mg/dL | Vd [18]: 1.98 L/kg | fraction unbound [19]: 0.4 | concentration at 2.5 h [20]: 633 ng/mL | Cmax [21]: 2320 ng/mL | Tmax [22]: 0.5 h | permeability [23]: permeable | fraction unbound [24]: 0.26 | AUC(0-inf) [25]: 773 ng·h/mL | solubility [26]: > 1000 µg/mL | Activity [27]: 125.9 mg/dL | Activity [28]: 30.8% | hepatic extraction ratio [29]: 0.239 | concentration at 2.5 h [30]: 46 ng/mL | Activity [31]: 28.6% | EC50 [2]: 182 nM | AUC(0-t) [32]: 762 ng·h/mL | Activity [33]: 30.8%

CNC(=O)Nc1ncc(SCC2CCOCC2)cc1Oc1cccnc1C
hepatic extraction ratio at 20 min, 1 µM [3]: 0.48 | EC50 [1]: 436 nM | hepatic extraction ratio at 20 min, 1 µM [4]: 0.43 | EC50 [2]: 317 nM

CNC(=O)Nc1ncc(SC2CCOCC2)cc1Oc1cccnc1C
hepatic extraction ratio at 20 min, 1 µM [3]: 0.47 | EC50 [1]: 233 nM | hepatic extraction ratio at 20 min, 1 µM [4]: 0.3 | EC50 [2]: 336 nM

CNC(=O)Nc1ncc(SC2CCN(C(=O)OC(C)(C)C)CC2)cc1Oc1cccnc1C
hepatic extraction ratio at 20 min, 1 µM [3]: 0.95 | EC50 [1]: 550 nM | hepatic extraction ratio at 20 min, 1 µM [4]: 0.9 | EC50 [2]: 132 nM

CNC(=O)Nc1ncc(SC2CCN(C(C)=O)CC2)cc1Oc1cccnc1C
hepatic extraction ratio at 20 min, 1 µM [3]: 0.44 | EC50 [1]: 196 nM | hepatic extraction ratio at 20 min, 1 µM [4]: 0.33 | EC50 [2]: 111 nM

CNC(=O)Nc1ncc(SC2CCN(S(C)(=O)=O)CC2)cc1Oc1cccnc1C
hepatic extraction ratio at 20 min, 1 µM [3]: 0.5 | EC50 [1]: 248 nM | hepatic extraction ratio at 20 min, 1 µM [4]: 0.32 | EC50 [2]: 195 nM
